Where “and” joins values, the source holds several entries; their conditions need not be identical. Equal values may be shown once.
Test system: U2OS
Assay: Multiplex assay against U2OS
Assay type: toxicity, cell-based
Conditions: human
Summary of the method: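 Four dyes were applied at seeding to live cells: Hoechst33342, BioTracker Green Microtubule Cytoskeleton Dye, MitoTracker Red and Annexin V Alexa Fluor 680. Imaging after compound addition used a CQ1 microscope at 37°C and 5% CO2. CellPathfinder machine-learning gating then sorted cells into Hoechst high-intensity objects or normal cells, normal cells into healthy, pyknosed or fragmented nuclei, and pyknosed cells into mitotic or apoptotic, with tubulin, mitochondrial-mass and membrane-permeability phenotypes given as per cents of healthy-nucleus cells.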

[1] = 12 h, 1 µM, compound concentration 1 uM
[2] = 12 h, 10 µM, compound concentration 10 uM
[3] = 24 h, 1 µM, compound concentration 1 uM
[4] = 24 h, 10 µM, compound concentration 10 uM
[5] = 48 h, 1 µM, compound concentration 1 uM
[6] = 48 h, 10 µM, compound concentration 10 uM

In the case of `Cc1ccc(C(C)(O)c2nc3ccccc3s2)c(C)c1` (configuration not stated), the “Population Apoptotic (%)” value [1] is reported as 86% and 100%, the “Population Fragmented Nuclei (%)” value [1] is reported as 19% and 17% and the “Population Healthy Nuclei (%)” value [1] is reported as 70% and 78%. For the same molecule, the “Population Hoechst High Intensity Objects (%)” value [1] was 3% and 0%, the “Population Membrane Permeable-Phenotype (%)” value [1] was 4% and 9% and the “Population Mitochondria Different-Phenotype (%)” value [1] was 1% and 4%. The “Population Mitotic Cells (%)” value [1] was 13% and 0%, the “Population Normal (%)” value [1] was 96% and 99% and the “Population Pyknosed Nuclei (%)” value [1] was 9% and 3%. The “Population Tubulin-Different-Phenotype (%)” value [1] was 2% and 5%, the “Total Cell Count” value [1] was 249 and 141 and the “Population Apoptotic (%)” value [2] was 100% and 66%. The “Population Fragmented Nuclei (%)” value [2] was 25% and 18%, the “Population Healthy Nuclei (%)” value [2] was 67% and 77% and the “Population Hoechst High Intensity Objects (%)” value [2] was 2% and 4%. The “Population Membrane Permeable-Phenotype (%)” value [2] was 9% and 3%, the “Population Mitochondria Different-Phenotype (%)” value [2] was 3% and 1% and the “Population Normal (%)” value [2] was 97% and 95%. For the same molecule, the “Population Pyknosed Nuclei (%)” value [2] was 6% and 3%, the “Population Tubulin-Different-Phenotype (%)” value [2] was 3% and 1% and the “Total Cell Count” value [2] was 234 and 89. For the same molecule, the “Population Apoptotic (%)” value [3] was 92% and 90%, the “Population Fragmented Nuclei (%)” value [3] was 22% and 13% and the “Population Healthy Nuclei (%)” value [3] was 69% and 80%. For the same molecule, the “Population Hoechst High Intensity Objects (%)” value [3] was 1% and 0%, the “Population Membrane Permeable-Phenotype (%)” value [3] was 4% and 6% and the “Population Mitochondria Different-Phenotype (%)” value [3] was 0% and 3%. The “Population Mitotic Cells (%)” value [3] was 7% and 10%, the “Population Normal (%)” value [3] was 98% and 99% and the “Population Pyknosed Nuclei (%)” value [3] was 8% and 6%. The “Population Tubulin-Different-Phenotype (%)” value [3] was 3% and 4%, the “Total Cell Count” value [3] was 327 and 159 and the “Population Apoptotic (%)” value [4] was 88% and 75%. For the same molecule, the “Population Fragmented Nuclei (%)” value [4] was 22% and 16%, the “Population Healthy Nuclei (%)” value [4] was 71% and 75% and the “Population Hoechst High Intensity Objects (%)” value [4] was 1% and 4%. For the same molecule, the “Population Membrane Permeable-Phenotype (%)” value [4] was 5% and 3%, the “Population Mitochondria Different-Phenotype (%)” value [4] was 3% and 1% and the “Population Mitotic Cells (%)” value [4] was 11% and 25%. For the same molecule, the “Population Normal (%)” value [4] was 98% and 95%, the “Population Pyknosed Nuclei (%)” value [4] was 6% and 7% and the “Population Tubulin-Different-Phenotype (%)” value [4] was 3%. The “Total Cell Count” value [4] was 272 and 113, the “Population Apoptotic (%)” value [5] was 88% and 94% and the “Population Fragmented Nuclei (%)” value [5] was 16% and 15%. For the same molecule, the “Population Healthy Nuclei (%)” value [5] was 74% and 76%, the “Population Hoechst High Intensity Objects (%)” value [5] was 2% and 3% and the “Population Membrane Permeable-Phenotype (%)” value [5] was 5% and 6%. For the same molecule, the “Population Mitochondria Different-Phenotype (%)” value [5] was 2% and 3%, the “Population Mitotic Cells (%)” value [5] was 11% and 5% and the “Population Normal (%)” value [5] was 97% and 96%. For the same molecule, the “Population Pyknosed Nuclei (%)” value [5] was 9% and 8%, the “Population Tubulin-Different-Phenotype (%)” value [5] was 2% and 5% and the “Total Cell Count” value [5] was 442 and 215. The “Population Apoptotic (%)” value [6] was 96% and 85%, the “Population Fragmented Nuclei (%)” value [6] was 23% and 11% and the “Population Healthy Nuclei (%)” value [6] was 69% and 83%. For the same molecule, the “Population Hoechst High Intensity Objects (%)” value [6] was 2% and 5%, the “Population Membrane Permeable-Phenotype (%)” value [6] was 6% and 5% and the “Population Mitochondria Different-Phenotype (%)” value [6] was 1%. For the same molecule, the “Population Normal (%)” value [6] was 97% and 94%, the “Population Pyknosed Nuclei (%)” value [6] was 7% and 5% and the “Population Tubulin-Different-Phenotype (%)” value [6] was 4%. The “Total Cell Count” value [6] was 365 and 147.

With `O=C(CCCc1ccccc1)Nc1nc2ccccc2c(=O)s1` the “Population Apoptotic (%)” value [1] was 92% and 55%, the “Population Fragmented Nuclei (%)” value [1] was 26% and 17% and the “Population Healthy Nuclei (%)” value [1] was 64% and 74%. For the same molecule, the “Population Hoechst High Intensity Objects (%)” value [1] was 2% and 0%, the “Population Membrane Permeable-Phenotype (%)” value [1] was 4% and 7% and the “Population Mitochondria Different-Phenotype (%)” value [1] was 2% and 3%. For the same molecule, the “Population Normal (%)” value [1] was 97% and 100%, the “Population Pyknosed Nuclei (%)” value [1] was 9% and 7% and the “Population Tubulin-Different-Phenotype (%)” value [1] was 1% and 2%. For the same molecule, the “Total Cell Count” value [1] was 274 and 113, the “Population Apoptotic (%)” value [2] was 72% and 100% and the “Population Fragmented Nuclei (%)” value [2] was 31% and 20%. The “Population Healthy Nuclei (%)” value [2] was 58% and 67%, the “Population Hoechst High Intensity Objects (%)” value [2] was 2% and 4% and the “Population Membrane Permeable-Phenotype (%)” value [2] was 2% and 7%. The “Population Mitochondria Different-Phenotype (%)” value [2] was 0% and 6%, the “Population Normal (%)” value [2] was 97% and 95% and the “Population Pyknosed Nuclei (%)” value [2] was 9% and 11%. The “Population Tubulin-Different-Phenotype (%)” value [2] was 1% and 6%, the “Total Cell Count” value [2] was 270 and 101 and the “Population Apoptotic (%)” value [3] was 79% and 84%. For the same molecule, the “Population Fragmented Nuclei (%)” value [3] was 22% and 17%, the “Population Healthy Nuclei (%)” value [3] was 68% and 73% and the “Population Hoechst High Intensity Objects (%)” value [3] was 1% and 0%. For the same molecule, the “Population Membrane Permeable-Phenotype (%)” value [3] was 4% and 8%, the “Population Mitochondria Different-Phenotype (%)” value [3] was 2% and the “Population Mitotic Cells (%)” value [3] was 20% and 15%. For the same molecule, the “Population Normal (%)” value [3] was 98% and 100%, the “Population Pyknosed Nuclei (%)” value [3] was 9% and the “Population Tubulin-Different-Phenotype (%)” value [3] was 2% and 3%. The “Total Cell Count” value [3] was 325 and 141, the “Population Apoptotic (%)” value [4] was 86% and 100% and the “Population Fragmented Nuclei (%)” value [4] was 25% and 19%. For the same molecule, the “Population Healthy Nuclei (%)” value [4] was 65% and 71%, the “Population Hoechst High Intensity Objects (%)” value [4] was 2% and 1% and the “Population Membrane Permeable-Phenotype (%)” value [4] was 5% and 8%. The “Population Mitochondria Different-Phenotype (%)” value [4] was 1% and 2%, the “Population Mitotic Cells (%)” value [4] was 13% and 0% and the “Population Normal (%)” value [4] was 97% and 98%. For the same molecule, the “Population Pyknosed Nuclei (%)” value [4] was 9%, the “Population Tubulin-Different-Phenotype (%)” value [4] was 4% and 3% and the “Total Cell Count” value [4] was 319 and 124. For the same molecule, the “Population Apoptotic (%)” value [5] was 91% and 87%, the “Population Fragmented Nuclei (%)” value [5] was 13% and 19% and the “Population Healthy Nuclei (%)” value [5] was 76% and 71%. The “Population Hoechst High Intensity Objects (%)” value [5] was 7% and 5%, the “Population Membrane Permeable-Phenotype (%)” value [5] was 3% and the “Population Mitochondria Different-Phenotype (%)” value [5] was 2% and 3%. For the same molecule, the “Population Mitotic Cells (%)” value [5] was 8% and 12%, the “Population Normal (%)” value [5] was 92% and 94% and the “Population Pyknosed Nuclei (%)” value [5] was 9% and 8%. The “Population Tubulin-Different-Phenotype (%)” value [5] was 1% and 6%, the “Total Cell Count” value [5] was 394 and 192 and the “Population Apoptotic (%)” value [6] was 91% and 95%. The “Population Fragmented Nuclei (%)” value [6] was 20% and 15%, the “Population Healthy Nuclei (%)” value [6] was 70% and 72% and the “Population Hoechst High Intensity Objects (%)” value [6] was 2% and 0%. For the same molecule, the “Population Membrane Permeable-Phenotype (%)” value [6] was 5% and 9%, the “Population Mitochondria Different-Phenotype (%)” value [6] was 0% and 3% and the “Population Mitotic Cells (%)” value [6] was 8% and 4%. For the same molecule, the “Population Normal (%)” value [6] was 97% and 99%, the “Population Pyknosed Nuclei (%)” value [6] was 8% and 12% and the “Population Tubulin-Different-Phenotype (%)” value [6] was 3% and 5%. For the same molecule, the “Total Cell Count” value [6] was 427 and 175.

`Cc1noc(-c2ccc(-c3ccc(CC(=O)O)cc3)cc2)c1NC(=O)O[C@H](C)c1ccccc1Cl` was tested, and the “Population Apoptotic (%)” value [1] was 95% and 85%, the “Population Fragmented Nuclei (%)” value [1] was 21% and 19% and the “Population Healthy Nuclei (%)” value [1] was 69% and 74%. The “Population Hoechst High Intensity Objects (%)” value [1] was 4% and 0%, the “Population Membrane Permeable-Phenotype (%)” value [1] was 7% and 2% and the “Population Mitochondria Different-Phenotype (%)” value [1] was 5% and 2%. The “Population Mitotic Cells (%)” value [1] was 5% and 14%, the “Population Normal (%)” value [1] was 95% and 99% and the “Population Pyknosed Nuclei (%)” value [1] was 9% and 7%. The “Population Tubulin-Different-Phenotype (%)” value [1] was 4%, the “Total Cell Count” value [1] was 231 and 101 and the “Population Apoptotic (%)” value [2] was 78% and 71%. The “Population Fragmented Nuclei (%)” value [2] was 29% and 11%, the “Population Healthy Nuclei (%)” value [2] was 61% and 83% and the “Population Hoechst High Intensity Objects (%)” value [2] was 2%. The “Population Membrane Permeable-Phenotype (%)” value [2] was 11% and 6%, the “Population Mitochondria Different-Phenotype (%)” value [2] was 4% and 2% and the “Population Mitotic Cells (%)” value [2] was 21% and 28%. The “Population Normal (%)” value [2] was 97%, the “Population Pyknosed Nuclei (%)” value [2] was 9% and 5% and the “Population Tubulin-Different-Phenotype (%)” value [2] was 6%. For the same molecule, the “Total Cell Count” value [2] was 242 and 138, the “Population Apoptotic (%)” value [3] was 96% and 77% and the “Population Fragmented Nuclei (%)” value [3] was 19% and 15%. The “Population Healthy Nuclei (%)” value [3] was 70% and 77%, the “Population Hoechst High Intensity Objects (%)” value [3] was 2% and 0% and the “Population Membrane Permeable-Phenotype (%)” value [3] was 5% and 4%. For the same molecule, the “Population Mitochondria Different-Phenotype (%)” value [3] was 4% and 3%, the “Population Normal (%)” value [3] was 97% and 99% and the “Population Pyknosed Nuclei (%)” value [3] was 9% and 7%. The “Population Tubulin-Different-Phenotype (%)” value [3] was 3% and 6%, the “Total Cell Count” value [3] was 277 and 125 and the “Population Apoptotic (%)” value [4] was 92% and 90%. For the same molecule, the “Population Fragmented Nuclei (%)” value [4] was 24% and 12%, the “Population Healthy Nuclei (%)” value [4] was 65% and 80% and the “Population Hoechst High Intensity Objects (%)” value [4] was 1% and 2%. The “Population Membrane Permeable-Phenotype (%)” value [4] was 11% and 7%, the “Population Mitochondria Different-Phenotype (%)” value [4] was 2% and the “Population Mitotic Cells (%)” value [4] was 7% and 9%. For the same molecule, the “Population Normal (%)” value [4] was 98% and 97%, the “Population Pyknosed Nuclei (%)” value [4] was 10% and 7% and the “Population Tubulin-Different-Phenotype (%)” value [4] was 5% and 4%. For the same molecule, the “Total Cell Count” value [4] was 260 and 154, the “Population Apoptotic (%)” value [5] was 97% and 86% and the “Population Fragmented Nuclei (%)” value [5] was 15% and 18%. For the same molecule, the “Population Healthy Nuclei (%)” value [5] was 75% and 72%, the “Population Hoechst High Intensity Objects (%)” value [5] was 1% and 0% and the “Population Membrane Permeable-Phenotype (%)” value [5] was 6%. For the same molecule, the “Population Mitochondria Different-Phenotype (%)” value [5] was 3% and 4%, the “Population Normal (%)” value [5] was 98% and 100% and the “Population Pyknosed Nuclei (%)” value [5] was 9% and 8%. The “Population Tubulin-Different-Phenotype (%)” value [5] was 3% and 4%, the “Total Cell Count” value [5] was 408 and 170 and the “Population Apoptotic (%)” value [6] was 92% and 85%. For the same molecule, the “Population Fragmented Nuclei (%)” value [6] was 19% and 9%, the “Population Healthy Nuclei (%)” value [6] was 72% and 78% and the “Population Hoechst High Intensity Objects (%)” value [6] was 3% and 4%. The “Population Membrane Permeable-Phenotype (%)” value [6] was 7% and 6%, the “Population Mitochondria Different-Phenotype (%)” value [6] was 3% and 2% and the “Population Mitotic Cells (%)” value [6] was 7% and 14%. For the same molecule, the “Population Normal (%)” value [6] was 96% and 95%, the “Population Pyknosed Nuclei (%)” value [6] was 8% and 11% and the “Population Tubulin-Different-Phenotype (%)” value [6] was 5% and 4%. The “Total Cell Count” value [6] was 344 and 241.

Source: ChEMBL document CHEMBL5724801, “EUbOPEN Chemogenomics Library - Multiplex” (2024)
